# According to ChEMBL document CHEMBL5329167, “Design, synthesis and evaluation of halogenated phenazine antibacterial prodrugs targeting nitroreductase enzymes for activation” (RSC Med Chem, 2023):
# The source made the active and inactive calls. The rule behind the calls is not given here.
# Legend:
# Staphylococcus aureus [1] = assay: Antibacterial activity against methicillin-resistant Staphylococcus aureus clinical isolate 1 assessed as bacterial growth inhibition incubated for 16 hrs by CLSI based broth microdilution method; type: functional
# Staphylococcus aureus [2] = assay: Antibacterial activity against Staphylococcus aureus clinical isolate 156 assessed as bacterial growth inhibition incubated for 16 hrs by CLSI based broth microdilution method; type: functional
# Staphylococcus aureus [3] = assay: Antibacterial activity against Staphylococcus aureus clinical isolate 129 assessed as bacterial growth inhibition incubated for 16 hrs by CLSI based broth microdilution method; type: functional
# [4] = Cytotoxicity against HEK293 cells incubated for 48 hrs by MTT assay; type: toxicity, cell-based; conditions: human
# How it was run: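 HEK-293 cells (10⁴/well) in DMEM with 10% FBS, penicillin/streptomycin, settled overnight at 37 °C, 5% CO₂. Medium replaced with compound at 0.10–100 µM (2-fold steps); DMSO as negative control. After 48 h at 37 °C, MTT (5 mg/mL stock) added for 3 h. Formazan dissolved in DMSO, OD read at 570 nm. Eight replicates per treatment.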
# [5] = Lipophilicity, LogP of compound in octanol-water mixture incubated for 1 hr by UV-vis spectroscopy; type: physicochemical
# How it was run: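 Shake-flask partition: compound in octanol (1% v/v DMSO) mixed with equal volume water, stirred vigorously, left 1 h at room temperature to separate. Octanol-phase concentration measured by UV-Vis at 370 or 380 nm against a serial-dilution standard curve. Water concentration obtained by mass balance; LogP = log10(Coct/Cw). Acetophenone as positive control. Three independent experiments.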
# [6] = Metal chelating activity assessed as formation of phenazine-iron complex measured for 1 to 60 mins by UV-vis spectroscopy; conditions: time 1-60 min
# How it was run: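 Compound from a 10 mM DMSO stock diluted in DMSO in a cuvette, alone or with ammonium iron(II) sulfate hexahydrate (10 mM aqueous stock). Spectra of the compound-only cuvette and the iron-containing cuvette are compared by UV-vis spectrometry to judge phenazine–iron(II) complex formation.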
# Staphylococcus aureus [7] = assay: Antibacterial activity against Staphylococcus aureus clinical isolate 138 assessed as bacterial growth inhibition incubated for 16 hrs by CLSI based broth microdilution method; type: functional
# Staphylococcus aureus [8] = assay: Antibacterial activity against methicillin-resistant Staphylococcus aureus BAA-1707 assessed as bacterial growth inhibition incubated for 16 hrs by CLSI based broth microdilution method; type: functional
# How it was run: (§1)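 Broth microdilution per CLSI in LB, eleven two-fold serial dilutions spanning 0.10 to 100 µM. Inoculum ~10⁵ cells/well from fresh log-phase culture (OD₆₀₀ 0.6–0.8). MIC taken as lowest concentration preventing growth after 16 h at 37 °C, read by OD₆₀₀ turbidity. DMSO vehicle control, top 0.5% v/v. At least three independent experiments.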
# Enterococcus faecalis = assay: Antibacterial activity against Enterococcus faecalis OG1RF assessed as bacterial growth inhibition incubated for 16 hrs by CLSI based broth microdilution method; type: functional
# How it was run: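 Broth microdilution per CLSI in brain-heart infusion: eleven 2-fold dilutions spanning 0.10–100 µM, with DMSO vehicle/negative control topping at 0.5% v/v. Inoculum ~10⁵ cells/well from log-phase culture (OD₆₀₀ 0.6–0.8). 37 °C, 16 h. MIC is the lowest concentration preventing growth, read as OD₆₀₀ turbidity. At least three independent experiments.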
# Staphylococcus aureus [9] = assay: Antibacterial activity against Staphylococcus aureus clinical isolate 147 assessed as bacterial growth inhibition incubated for 16 hrs by CLSI based broth microdilution method; type: functional
# Enterococcus = assay: Antibacterial activity against vancomycin-resistant Enterococcus 700221 assessed as bacterial growth inhibition incubated for 16 hrs by CLSI based broth microdilution method; type: functional
# How it was run: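 Growth scored by OD₆₀₀ turbidity after 16 h at 37 °C; MIC is the lowest concentration preventing growth. DMSO vehicle control up to 0.5% v/v. Three or more independent experiments.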
# [10] = system: Staphylococcus epidermidis; assay: Antibacterial activity against methicillin-resistant Staphylococcus epidermidis 35984 assessed as bacterial growth inhibition incubated for 16 hrs by CLSI based broth microdilution method; type: functional; how it was run: as §1
# Streptococcus pneumoniae = assay: Antibacterial activity against Streptococcus pneumoniae 6303 assessed as bacterial growth inhibition incubated for 16 hrs by CLSI based broth microdilution method; type: functional
# How it was run: (§2)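 CLSI broth microdilution in LB: eleven 2-fold serial dilutions, 0.10–100 µM. DMSO vehicle/negative control diluted from 0.5% v/v. Wells seeded with ~10⁵ cells from log-phase culture (OD₆₀₀ 0.6–0.8), held 16 h at 37 °C. MIC taken as the lowest concentration preventing growth by OD₆₀₀ turbidity. Minimum three independent experiments.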
# Staphylococcus aureus [11] = assay: Antibacterial activity against methicillin-resistant Staphylococcus aureus 1707 assessed as bacterial growth inhibition incubated for 16 hrs by CLSI based broth microdilution method; type: functional; how it was run: as §1
# [12] = system: Staphylococcus epidermidis; assay: Antibacterial activity against Staphylococcus epidermidis 12228 assessed as bacterial growth inhibition incubated for 16 hrs by CLSI based broth microdilution method; type: functional; how it was run: as §2
# Staphylococcus aureus [13] = assay: Antibacterial activity against methicillin-resistant Staphylococcus aureus BAA-44 assessed as bacterial growth inhibition incubated for 16 hrs by CLSI based broth microdilution method; type: functional; how it was run: as §1
# [14] = Hemolytic activity against red blood cells (unknown origin) at 200 uM; type: toxicity, cell-based, Erythrocyte; conditions: read-out: Activity
# Staphylococcus aureus [15] = assay: Antibacterial activity against methicillin-resistant Staphylococcus aureus 1707 assessed as zone of inhibition at 10 mM incubated for 16 hrs by agar diffusion assay; type: functional
# How it was run: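 Modified Kirby-Bauer disk diffusion. 100 µL MRSA 1707 inoculum (OD₆₀₀ 0.7, ~10⁸ CFU) spread on LB agar and left 30 min. 10 µL of 10 mM DMSO compound solution then pipetted onto the plate. Incubation 16 h at 37 °C; zone of inhibition area (cm²) measured. Three independent experiments.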
# [16] = system: Staphylococcus epidermidis; assay: Antibacterial activity against Staphylococcus epidermidis clinical isolate CL-1 assessed as bacterial growth inhibition incubated for 16 hrs by CLSI based broth microdilution method; type: functional
# Staphylococcus aureus [17] = assay: Antibacterial activity against methicillin-resistant Staphylococcus aureus clinical isolate 2 assessed as bacterial growth inhibition incubated for 16 hrs by CLSI based broth microdilution method; type: functional
smiles,measurement,setting,value
O=[N+]([O-])c1ccc(CS(=O)(=O)Oc2c(Br)cc(Br)c3nc4ccccc4nc23)cc1,MIC,Staphylococcus aureus [1],3.13 µM
same,MIC,Staphylococcus aureus [2],6.25 µM
same,MIC,Staphylococcus aureus [3],6.25 µM
same,CC50 at 48 h,[4],51.7 µM
same,logP at 1 h,[5],0.42
same,Activity,[6],inactive
same,MIC,Staphylococcus aureus [7],4.69 µM
same,MIC,Staphylococcus aureus [8],0.78 µM
same,MIC,Enterococcus faecalis,37.5 µM
same,MIC,Staphylococcus aureus [9],6.25 µM
same,MIC,Enterococcus,9.38 µM
same,MIC,[10],4.69 µM
same,MIC,Streptococcus pneumoniae,4.69 µM
same,MIC,Staphylococcus aureus [11],0.78 µM
same,MIC,[12],4.69 µM
same,MIC,Staphylococcus aureus [13],1.56 µM
same,hemolysis at 200 µM,[14],< 1%
same,diameter of the inhibition zone (DIZ),Staphylococcus aureus [15],1.13 cm2
same,MIC,[16],6.25 µM
same,MIC,Staphylococcus aureus [17],2.35 µM
